The inhibition is the share of the control response that was lost under treatment. For orientation: IC50 means the concentration at which inhibition is half-maximal.

The results in this text go back to ChEMBL document CHEMBL1817649, “Structure-guided design and synthesis of P1' position 1-phenylcycloalkylamine-derived pentapeptidic BACE1 inhibitors” (Bioorg Med Chem, 2011).

Test [1] has as its target T1, Beta-secretase 1 (Homo sapiens, UniProt P56817). The experiment in a line: Inhibition of human recombinant BACE1 at 2 uM by FRET assay. Put shortly:
(§1)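 Single-point screen of BACE1 inhibition, run first at the higher concentration and then at the lower one. Read-out is percent inhibition.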

The target in test [2] is T1, Beta-secretase 1. The experiment in a line: Inhibition of human recombinant BACE1 by FRET assay.
The target of test [3] is T1, Beta-secretase 1. The experiment in a line: Inhibition of human recombinant BACE1 at 0.2 uM by FRET assay. Put shortly:
as §1

T1 sequence (P56817 whole entry): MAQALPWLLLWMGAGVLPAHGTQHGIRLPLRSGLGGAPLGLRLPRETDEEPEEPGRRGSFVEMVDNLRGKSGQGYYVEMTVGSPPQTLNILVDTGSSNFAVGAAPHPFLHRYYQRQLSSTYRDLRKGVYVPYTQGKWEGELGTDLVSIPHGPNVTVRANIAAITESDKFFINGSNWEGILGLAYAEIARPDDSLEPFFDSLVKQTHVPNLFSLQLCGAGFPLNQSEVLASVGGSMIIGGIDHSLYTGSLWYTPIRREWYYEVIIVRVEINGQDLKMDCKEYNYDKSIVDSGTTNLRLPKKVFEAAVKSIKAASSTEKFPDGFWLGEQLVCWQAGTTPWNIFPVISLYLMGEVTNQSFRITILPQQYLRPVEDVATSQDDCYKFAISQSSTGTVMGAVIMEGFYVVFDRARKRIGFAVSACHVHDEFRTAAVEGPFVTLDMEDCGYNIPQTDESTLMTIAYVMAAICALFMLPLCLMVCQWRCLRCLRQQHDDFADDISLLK

For `CC(C)[C@H](NC(=O)[C@@H](N)CNC(=O)c1[nH]c(=O)[nH]c(=O)c1F)C(=O)N[C@@H](CC1CCCCC1)C(=O)N[C@@H](Cc1ccccc1)[C@@H](O)C(=O)NC1(c2ccccc2)CCCC1`, the inhibition in test [1] was 98%; in test [3] it was 84%. The 50% inhibitory concentration (IC50) in test [2] worked out at 29 nM.
Take `CC(C)C[C@H](NC(=O)[C@@H](NC(=O)[C@@H](N)CNC(=O)c1cc(O)ccc1O)C(C)C)C(=O)N[C@@H](Cc1ccccc1)[C@@H](O)C(=O)NC1(c2ccccc2)CCCC1`: the inhibition in test [1] is 90%; in test [3] it was 58%.
For `CC(C)C[C@H](NC(=O)[C@@H](NC(=O)[C@@H](N)CNC(=O)c1cc(O)ccc1O)C(C)C)C(=O)N[C@@H](Cc1ccccc1)[C@@H](O)C(=O)NC1(c2ccccc2)CCCCC1` the same measures were 86% and 43%.
For `CC(C)C[C@H](NC(=O)[C@@H](NC(=O)[C@@H](N)CNC(=O)c1[nH]c(=O)[nH]c(=O)c1F)C(C)C)C(=O)N[C@@H](Cc1ccccc1)[C@@H](O)C(=O)N[C@@H](C)c1ccccc1`, the values for the inhibition in test [1] and in test [3] were 99% and 83%, respectively. Besides, in test [2], the IC50 was determined as 20.4 nM.
Take `CC(C)C[C@H](NC(=O)[C@@H](NC(=O)[C@@H](N)CNC(=O)c1[nH]c(=O)[nH]c(=O)c1F)C(C)C)C(=O)N[C@@H](Cc1ccccc1)[C@@H](O)C(=O)NC1(c2ccccc2)CCCCC1`: the values for the inhibition in test [1] and in test [3] were 98% and 85%, respectively. The IC50 in test [2] worked out at 24.8 nM.
As to `CC(C)C[C@H](NC(=O)[C@@H](NC(=O)[C@@H](N)CNC(=O)c1[nH]c(=O)[nH]c(=O)c1F)C(C)C)C(=O)N[C@@H](Cc1ccccc1)[C@@H](O)C(=O)NC(C)(C)c1ccccc1`, the figures for the inhibition in test [1] and in test [3] were 98% and 83%, respectively. Further, the IC50 in test [2] was found to be 27 nM.
Take `CC(C)[C@H](NC(=O)[C@@H](N)CNC(=O)c1[nH]c(=O)[nH]c(=O)c1F)C(=O)N[C@@H](CC1CCCCC1)C(=O)N[C@@H](Cc1ccccc1)[C@@H](O)C(=O)N[C@@H](C)c1ccccc1`: the figures for the inhibition in test [1] and in test [3] were 98% and 80%, respectively. The IC50 in test [2] was 24.2 nM.
For `CC(C)[C@H](NC(=O)[C@@H](N)CNC(=O)c1[nH]c(=O)[nH]c(=O)c1F)C(=O)N[C@@H](CC1CCCCC1)C(=O)N[C@@H](Cc1ccccc1)[C@@H](O)C(=O)N[C@H](C)c1ccccc1` the same measures were 98%, 79% and 39.6 nM.
For `CC(C)[C@H](NC(=O)[C@@H](N)CNC(=O)c1cc(O)ccc1O)C(=O)N[C@@H](CC1CCCCC1)C(=O)N[C@@H](Cc1ccccc1)[C@@H](O)C(=O)N[C@@H](C)c1ccccc1`, the inhibition in test [1] turned out to be 89%; in test [3], 54%.
On to `CC(C)[C@H](NC(=O)[C@@H](N)CNC(=O)c1cc(O)ccc1O)C(=O)N[C@@H](CC1CCCCC1)C(=O)N[C@@H](Cc1ccccc1)[C@@H](O)C(=O)NC1(c2ccccc2)CCCC1`, for which the values for the inhibition in test [1] and in test [3] were 89% and 58%, respectively.
Regarding `CC(C)C[C@H](NC(=O)[C@@H](NC(=O)[C@@H](N)CNC(=O)c1[nH]c(=O)[nH]c(=O)c1F)C(C)C)C(=O)N[C@@H](Cc1ccccc1)[C@@H](O)C(=O)NC1(c2ccccc2)CCN(Cc2ccccc2)CC1`, the figures for the inhibition in test [1] and in test [3] were 93% and 59%, respectively.
Turning to `CC(C)C[C@H](NC(=O)[C@@H](NC(=O)[C@@H](N)CNC(=O)c1cc(O)ccc1O)C(C)C)C(=O)N[C@@H](Cc1ccccc1)[C@@H](O)C(=O)N[C@@H](C)c1ccccc1`, the inhibition in test [1] worked out at 88%; in test [3] it was 47%.
With `CC(C)[C@H](NC(=O)[C@@H](N)CNC(=O)c1cc(O)ccc1O)C(=O)N[C@@H](CC1CCCCC1)C(=O)N[C@@H](Cc1ccccc1)[C@@H](O)C(=O)NC(C)(C)c1ccccc1`, the inhibition is 89% in test [1] and 49% in test [3].
For `CC(C)C[C@H](NC(=O)[C@@H](NC(=O)[C@@H](N)CNC(=O)c1[nH]c(=O)[nH]c(=O)c1F)C(C)C)C(=O)N[C@@H](Cc1ccccc1)[C@@H](O)C(=O)NC1(c2ccccc2)CCCC1`, the inhibition in test [1] was 99%; in test [3], 86%. Besides, the IC50 in test [2] worked out at 11.6 nM.
Take `CC(C)[C@H](NC(=O)[C@@H](N)CNC(=O)c1cc(O)ccc1O)C(=O)N[C@@H](CC1CCCCC1)C(=O)N[C@@H](Cc1ccccc1)[C@@H](O)C(=O)N[C@H](C)c1ccccc1`: the inhibition in test [1] was 88%; in test [3] it was 51%.
On to `CC(C)[C@H](NC(=O)[C@@H](N)CNC(=O)c1[nH]c(=O)[nH]c(=O)c1F)C(=O)N[C@@H](CC1CCCCC1)C(=O)N[C@@H](Cc1ccccc1)[C@@H](O)C(=O)NC1(c2ccccc2)CCCCC1`, for which the inhibition in test [1] stood at 97%; in test [3], 77%. In test [2], the IC50 is 40.6 nM.
Regarding `CC(C)C[C@H](NC(=O)[C@@H](NC(=O)[C@@H](N)CNC(=O)c1cc(O)ccc1O)C(C)C)C(=O)N[C@@H](Cc1ccccc1)[C@@H](O)C(=O)N[C@H](C)c1ccccc1`, the inhibition in test [1] worked out at 87%; in test [3], 44%.
As to `CC(C)C[C@H](NC(=O)[C@@H](NC(=O)[C@@H](N)CNC(=O)c1cc(O)ccc1O)C(C)C)C(=O)N[C@@H](Cc1ccccc1)[C@@H](O)C(=O)NC1(c2ccccc2)CCN(Cc2ccccc2)CC1`, in test [1], the inhibition is 59%.
For the compound `CC(C)[C@H](NC(=O)[C@@H](N)CNC(=O)c1[nH]c(=O)[nH]c(=O)c1F)C(=O)N[C@@H](CC1CCCCC1)C(=O)N[C@@H](Cc1ccccc1)[C@@H](O)C(=O)NC1(c2ccccc2)CCN(Cc2ccccc2)CC1`, the inhibition worked out at 95% in test [1] and 64% in test [3].
With `CC(C)[C@H](NC(=O)[C@@H](N)CNC(=O)c1[nH]c(=O)[nH]c(=O)c1F)C(=O)N[C@@H](CC1CCCCC1)C(=O)N[C@@H](Cc1ccccc1)[C@@H](O)C(=O)NC(C)(C)c1ccccc1`, the inhibition came out at 98% in test [1] and 78% in test [3]. For the same compound, the IC50 in test [2] stood at 31.9 nM.
Consider `CC(C)C[C@H](NC(=O)[C@@H](NC(=O)[C@@H](N)CNC(=O)c1cc(O)ccc1O)C(C)C)C(=O)N[C@@H](Cc1ccccc1)[C@@H](O)C(=O)NC(C)(C)c1ccccc1`, for which the inhibition turned out to be 88% in test [1] and 44% in test [3].
Regarding `CC(C)[C@H](NC(=O)[C@@H](N)CNC(=O)c1cc(O)ccc1O)C(=O)N[C@@H](CC1CCCCC1)C(=O)N[C@@H](Cc1ccccc1)[C@@H](O)C(=O)NC1(c2ccccc2)CCCCC1`, the inhibition was determined as 87% in test [1] and 46% in test [3].
For the compound `CC(C)[C@H](NC(=O)[C@@H](N)CNC(=O)c1cc(O)ccc1O)C(=O)N[C@@H](CC1CCCCC1)C(=O)N[C@@H](Cc1ccccc1)[C@@H](O)C(=O)NC1(c2ccccc2)CCN(Cc2ccccc2)CC1`, the inhibition in test [1] worked out at 57%.
`CC(C)C[C@H](NC(=O)[C@@H](NC(=O)[C@@H](N)CNC(=O)c1[nH]c(=O)[nH]c(=O)c1F)C(C)C)C(=O)N[C@@H](Cc1ccccc1)[C@@H](O)C(=O)N[C@H](C)c1ccccc1`: the inhibition in test [1] stood at 98%; in test [3], 81%. In test [2], the IC50 amounted to 34.8 nM.
